Data taken from ChEMBL document CHEMBL1138354, “2-(2'-((dimethylamino)methyl)-4'-(fluoroalkoxy)-phenylthio)benzenamine derivatives as serotonin transporter imaging agents” (J Med Chem, 2007).

How the values were obtained:
Heart [1] = test: Biodistribution in iv dosed rat heart after 30 mins; format: ADME, organism-based; settings: in vivo, 0.5 h
Outline: (§1)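 [18F]-labeled tracer was given to rats under isoflurane anesthesia: 0.2 ml sterile water with 1 mg/mL BSA and 10–100 μCi, into the femoral vein. Three rats per group. Animals were killed by cervical dislocation under anesthesia at the stated time. Organs were removed, weighed and counted. Uptake was calculated as percent dose against a 1% aliquot of the injected dose counted alongside.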

Bone [2] = test: Biodistribution in iv dosed rat bone after 120 mins; format: ADME, organism-based, Bone element; settings: in vivo, 2 h; outline: as §1
Liver [3] = test: Biodistribution in iv dosed rat liver after 30 mins; format: ADME, organism-based; settings: in vivo, 0.5 h; outline: as §1
Nucleic Acid [4] = test: Ratio of drug level in cortex to cerebellum in rat assessed as radioactivity after 60 mins; format: ADME, tissue-based; settings: in vivo, 1 h
Brain [5] = test: Biodistribution in iv dosed rat brain after 60 mins; format: ADME, organism-based; settings: in vivo, 1 h; outline: as §1
Lung [6] = test: Biodistribution in iv dosed rat lungs after 60 mins; format: ADME, organism-based; settings: in vivo, 1 h; outline: as §1
Striatum [7] = test: Biodistribution in iv dosed rat striatum assessed as radioactivity after 240 mins; format: ADME, organism-based; settings: in vivo, 4 h
Kidney [8] = test: Biodistribution in iv dosed rat kidney after 120 mins; format: ADME, organism-based; settings: in vivo, 2 h; outline: as §1
Muscle tissue [9] = test: Biodistribution in iv dosed rat muscle after 60 mins; format: ADME, organism-based; settings: in vivo, 1 h; outline: as §1
Muscle tissue [10] = test: Biodistribution in iv dosed rat muscle after 30 mins; format: ADME, organism-based; settings: in vivo, 0.5 h; outline: as §1
Nucleic Acid [11] = test: Ratio of drug level in striatum to cerebellum in rat assessed as radioactivity after 30 mins; format: ADME, tissue-based; settings: in vivo, 0.5 h
Outline: (§2)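 Groups of three normal rats under isoflurane received the [18F] tracer (10–100 μCi in 0.2 ml sterile water containing 1 mg/mL BSA) into the femoral vein. They were killed by cervical dislocation under anesthesia at the stated time. Cortex, striatum, hippocampus, hypothalamus and cerebellum were dissected, weighed and gamma-counted. %dose/g was set against a 100-fold diluted dose aliquot, and each region was divided by cerebellum.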

Kidney [12] = test: Biodistribution in iv dosed rat kidney after 2 mins; format: ADME, organism-based; settings: in vivo; outline: as §1
Striatum [13] = test: Biodistribution in iv dosed rat striatum assessed as radioactivity after 120 mins; format: ADME, organism-based; settings: in vivo, 2 h
Liver [14] = test: Biodistribution in iv dosed rat liver after 60 mins; format: ADME, organism-based; settings: in vivo, 1 h; outline: as §1
Kidney [15] = test: Biodistribution in iv dosed rat kidney after 240 mins; format: ADME, organism-based; settings: in vivo, 4 h; outline: as §1
Zone of skin [16] = test: Biodistribution in iv dosed rat skin after 240 mins; format: ADME, organism-based; settings: in vivo, 4 h
Blood [17] = test: Biodistribution in iv dosed rat blood after 120 mins; format: ADME, organism-based; settings: in vivo, 2 h; outline: as §1
Nucleic Acid [18] = test: Ratio of drug level in striatum to cerebellum in rat assessed as radioactivity after 240 mins; format: ADME, tissue-based; settings: in vivo, 4 h
Muscle tissue [19] = test: Biodistribution in iv dosed rat muscle after 120 mins; format: ADME, organism-based; settings: in vivo, 2 h; outline: as §1
Heart [20] = test: Biodistribution in iv dosed rat heart after 2 mins; format: ADME, organism-based; settings: in vivo; outline: as §1
Liver [21] = test: Biodistribution in iv dosed rat liver after 2 mins; format: ADME, organism-based; settings: in vivo; outline: as §1
Nucleic Acid [22] = test: Ratio of drug level in striatum to cerebellum in rat assessed as radioactivity after 2 mins; format: ADME, tissue-based; settings: in vivo
Blood [23] = test: Biodistribution in iv dosed rat blood after 30 mins; format: ADME, organism-based; settings: in vivo, 0.5 h; outline: as §1
Nucleic Acid [24] = test: Ratio of drug level in hypothalamus to cerebellum in rat assessed as radioactivity after 240 mins; format: ADME, tissue-based; settings: in vivo, 4 h
Blood [25] = test: Biodistribution in iv dosed rat blood after 2 mins; format: ADME, organism-based; settings: in vivo; outline: as §1
Zone of skin [26] = test: Biodistribution in iv dosed rat skin after 2 mins; format: ADME, organism-based; settings: in vivo
Heart [27] = test: Biodistribution in iv dosed rat heart after 240 mins; format: ADME, organism-based; settings: in vivo, 4 h; outline: as §1
Zone of skin [28] = test: Biodistribution in iv dosed rat skin after 30 mins; format: ADME, organism-based; settings: in vivo, 0.5 h
Outline: (§3)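 Rats, 3 per group, under isoflurane. ¹⁸F tracer (10–100 μCi) in 0.2 ml sterile water with 1 mg/mL BSA injected into the femoral vein. Killed by cervical dislocation under anesthesia at the stated time. Organs removed, weighed and counted. % dose/organ calculated against counts of a 1% diluted aliquot of the injected dose.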

Lung [29] = test: Biodistribution in iv dosed rat lungs after 120 mins; format: ADME, organism-based; settings: in vivo, 2 h; outline: as §1
Nucleic Acid [30] = test: Ratio of drug level in hippocampus to cerebellum in rat assessed as radioactivity after 30 mins; format: ADME, tissue-based; settings: in vivo, 0.5 h; outline: as §2
Bone [31] = test: Biodistribution in iv dosed rat bone after 240 mins; format: ADME, organism-based, Bone element; settings: in vivo, 4 h; outline: as §1
Striatum [32] = test: Biodistribution in iv dosed rat striatum assessed as radioactivity after 60 mins; format: ADME, organism-based; settings: in vivo, 1 h
Nucleic Acid [33] = test: Ratio of drug level in cortex to cerebellum in rat assessed as radioactivity after 120 mins; format: ADME, tissue-based; settings: in vivo, 2 h; outline: as §2
Spleen [34] = test: Biodistribution in iv dosed rat spleen after 120 mins; format: ADME, organism-based; settings: in vivo, 2 h; outline: as §3
Brain [35] = test: Biodistribution in iv dosed rat brain after 2 mins; format: ADME, organism-based; settings: in vivo; outline: as §1
Bone [36] = test: Biodistribution in iv dosed rat bone after 30 mins; format: ADME, organism-based, Bone element; settings: in vivo, 0.5 h; outline: as §1
Blood [37] = test: Biodistribution in iv dosed rat blood after 240 mins; format: ADME, organism-based; settings: in vivo, 4 h; outline: as §1
Spleen [38] = test: Biodistribution in iv dosed rat spleen after 240 mins; format: ADME, organism-based; settings: in vivo, 4 h
Nucleic Acid [39] = test: Ratio of drug level in hypothalamus to cerebellum in rat after 30 mins; format: ADME, tissue-based; settings: in vivo, 0.5 h
Outline: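 Rats, 3 per group, given ¹⁸F tracer (10–100 μCi, 0.2 ml sterile water with 1 mg/mL BSA) into the femoral vein under isoflurane. Brain regions, including hypothalamus, striatum and cerebellum, dissected, weighed and counted. % dose/g calculated against a 1% diluted aliquot of the dose. Region/cerebellum ratio is region %dose/g divided by cerebellum %dose/g. SD of the ratio propagated from both means and SDs.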

Zone of skin [40] = test: Biodistribution in iv dosed rat skin after 120 mins; format: ADME, organism-based; settings: in vivo, 2 h; outline: as §3
Striatum [41] = test: Biodistribution in iv dosed rat striatum assessed as radioactivity after 30 mins; format: ADME, organism-based; settings: in vivo, 0.5 h
Spleen [42] = test: Biodistribution in iv dosed rat spleen after 30 mins; format: ADME, organism-based; settings: in vivo, 0.5 h; outline: as §3
Nucleic Acid [43] = test: Ratio of drug level in hippocampus to cerebellum in rat assessed as radioactivity after 240 mins; format: ADME, tissue-based; settings: in vivo, 4 h
Lung [44] = test: Biodistribution in iv dosed rat lungs after 30 mins; format: ADME, organism-based; settings: in vivo, 0.5 h; outline: as §1
Blood [45] = test: Biodistribution in iv dosed rat blood after 60 mins; format: ADME, organism-based; settings: in vivo, 1 h; outline: as §1
Brain [46] = test: Biodistribution in iv dosed rat brain after 30 mins; format: ADME, organism-based; settings: in vivo, 0.5 h; outline: as §1
Nucleic Acid [47] = test: Ratio of drug level in hippocampus to cerebellum in rat assessed as radioactivity after 120 mins; format: ADME, tissue-based; settings: in vivo, 2 h; outline: as §2
Lung [48] = test: Biodistribution in iv dosed rat lungs after 240 mins; format: ADME, organism-based; settings: in vivo, 4 h; outline: as §1
Nucleic Acid [49] = test: Ratio of drug level in hypothalamus to cerebellum in rat assessed as radioactivity after 60 mins; format: ADME, tissue-based; settings: in vivo, 1 h
Cortex = test: Biodistribution in iv dosed rat cortex assessed as radioactivity after 240 mins; format: ADME, organism-based; settings: in vivo, 4 h
Outline: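 Rats received the [18F] tracer under isoflurane anesthesia: 0.2 ml sterile water with 1 mg/mL BSA and 10–100 μCi, into the femoral vein. Three rats per group. After cervical dislocation under anesthesia, the cortex was dissected, weighed and gamma-counted. Percent dose/g was calculated against a 100-fold diluted aliquot of the injected dose.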

Zone of skin [50] = test: Biodistribution in iv dosed rat skin after 60 mins; format: ADME, organism-based; settings: in vivo, 1 h
Nucleic Acid [51] = test: Ratio of drug level in hippocampus to cerebellum in rat assessed as radioactivity after 2 mins; format: ADME, tissue-based; settings: in vivo
Heart [52] = test: Biodistribution in iv dosed rat heart after 60 mins; format: ADME, organism-based; settings: in vivo, 1 h; outline: as §1
Nucleic Acid [53] = test: Ratio of drug level in cortex to cerebellum in rat assessed as radioactivity after 240 mins; format: ADME, tissue-based; settings: in vivo, 4 h
Nucleic Acid [54] = test: Ratio of drug level in striatum to cerebellum in rat assessed as radioactivity after 120 mins; format: ADME, tissue-based; settings: in vivo, 2 h; outline: as §2
[55] = Partition coefficient, log P at pH 7.4; format: physicochemical; settings: octanol/water
Heart [56] = test: Biodistribution in iv dosed rat heart after 120 mins; format: ADME, organism-based; settings: in vivo, 2 h; outline: as §1
Kidney [57] = test: Biodistribution in iv dosed rat kidney after 60 mins; format: ADME, organism-based; settings: in vivo, 1 h; outline: as §1
Spleen [58] = test: Biodistribution in iv dosed rat spleen after 2 mins; format: ADME, organism-based; settings: in vivo
Muscle tissue [59] = test: Biodistribution in iv dosed rat muscle after 2 mins; format: ADME, organism-based; settings: in vivo; outline: as §1

Which results are given for `CN(C)Cc1cc(OCC[18F])ccc1Sc1ccc(Br)cc1N`?
Drug uptake (Heart [1]): 0.23 %ID; Drug uptake (Bone [2]): 9.3 %ID; Drug uptake (Liver [3]): 4.58 %ID; Ratio (Nucleic Acid [4]): 2.41; Drug uptake (Brain [5]): 1.92 %ID; Drug uptake (Lung [6]): 3.44 %ID; Drug uptake (Striatum [7]): 0.98 % ID/g; Drug uptake (Kidney [8]): 2 %ID; Drug uptake (Muscle tissue [9]): 15.5 %ID; Drug uptake (Muscle tissue [10]): 15.9 %ID; Ratio (Nucleic Acid [11]): 1.86; Drug uptake (Kidney [12]): 5.33 %ID; Drug uptake (Striatum [13]): 1.37 % ID/g; Drug uptake (Liver [14]): 3.45 %ID; Drug uptake (Kidney [15]): 1.53 %ID; Drug uptake (Zone of skin [16]): 6.79 %ID; Drug uptake (Blood [17]): 6.19 %ID; Ratio (Nucleic Acid [18]): 3.84; Drug uptake (Muscle tissue [19]): 10.2 %ID; Drug uptake (Heart [20]): 1.38 %ID; Drug uptake (Liver [21]): 11.1 %ID; Ratio (Nucleic Acid [22]): 0.96; Drug uptake (Blood [23]): 5.7 %ID; Ratio (Nucleic Acid [24]): 4.26; Drug uptake (Blood [25]): 4.67 %ID; Drug uptake (Zone of skin [26]): 5.3 %ID; Drug uptake (Heart [27]): 0.12 %ID; Drug uptake (Zone of skin [28]): 7.06 %ID; Drug uptake (Lung [29]): 2.98 %ID; Ratio (Nucleic Acid [30]): 1.63; Drug uptake (Bone [31]): 12.5 %ID; Drug uptake (Striatum [32]): 1.27 % ID/g; Ratio (Nucleic Acid [33]): 2.9; Drug uptake (Spleen [34]): 0.54 %ID; Drug uptake (Brain [35]): 2.05 %ID; Drug uptake (Bone [36]): 8.17 %ID; Drug uptake (Blood [37]): 5.21 %ID; Drug uptake (Spleen [38]): 0.39 %ID; Ratio (Nucleic Acid [39]): 2.04; Drug uptake (Zone of skin [40]): 7.07 %ID; Drug uptake (Striatum [41]): 1.09 % ID/g; Drug uptake (Spleen [42]): 0.7 %ID; Ratio (Nucleic Acid [43]): 2.99; Drug uptake (Lung [44]): 4.63 %ID; Drug uptake (Blood [45]): 7.05 %ID; Drug uptake (Brain [46]): 1.88 %ID; Ratio (Nucleic Acid [47]): 2.23; Drug uptake (Lung [48]): 2.1 %ID; Ratio (Nucleic Acid [49]): 2.97; Drug uptake (Cortex): 0.82 % ID/g; Drug uptake (Zone of skin [50]): 7.86 %ID; Ratio (Nucleic Acid [51]): 0.88; Drug uptake (Heart [52]): 0.21 %ID; Ratio (Nucleic Acid [53]): 3.21; Ratio (Nucleic Acid [54]): 2.84; logD [55]: 2.52; Drug uptake (Heart [56]): 0.19 %ID; Drug uptake (Kidney [57]): 2.44 %ID; Drug uptake (Spleen [58]): 1.05 %ID; Drug uptake (Muscle tissue [59]): 18.2 %ID
